Bioassay records as filed in PubChem BioAssay.
Only some compounds are listed: those with a hit (about 1.9% of all), similar ones and a draw of the others.
TDP2 absorb = human TDP2 enzyme inhibitors, primary screen, biochemical, epi absorbance, recombinant enzyme; Tyrosyl-DNA phosphodiesterase 2 (Homo sapiens), O95551; T5PNP hydrolysis, p-nitrophenol absorbance 415 nm; inhibition, % at 12.8 µM; 370,000 compounds, 0.34% hits;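 active means inhibition above the mean of all tested compounds plus 3 SD, set per campaign, cut at about 25% in these data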;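 further: 0% = DMSO with enzyme and 100% = buffer with substrate but no TDP2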
Target sequence (O95551 whole entry, looked up): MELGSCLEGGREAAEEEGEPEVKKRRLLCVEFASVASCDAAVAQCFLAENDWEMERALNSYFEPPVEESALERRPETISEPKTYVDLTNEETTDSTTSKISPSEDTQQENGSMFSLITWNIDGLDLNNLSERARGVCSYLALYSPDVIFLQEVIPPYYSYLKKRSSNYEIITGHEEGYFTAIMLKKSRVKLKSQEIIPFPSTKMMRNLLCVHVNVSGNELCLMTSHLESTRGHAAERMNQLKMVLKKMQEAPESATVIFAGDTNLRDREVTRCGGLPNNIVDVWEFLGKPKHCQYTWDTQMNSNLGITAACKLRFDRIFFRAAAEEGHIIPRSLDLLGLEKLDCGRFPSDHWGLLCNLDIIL
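Material: recombinant human TDP2; quantity: TDP2 enzyme at 120 nM final; medium: Tris-HCl pH 7.5 with MgCl2; compound: single concentration, 12.8 µM nominal, with 1% DMSO; incubation: 2 h enzyme incubation at 37 °C; signal: epi absorbance; measure: percent inhibition; benchmarks: high control without enzyme, low control DMSO plus TDP2; repeats: singlicate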
MBD2 inh = inhibitors of MBD2 binding to methylated DNA, primary screen, biochemical, TR-FRET, DNA-binding domain, human; 370,000 compounds, 0.31% hits; MBD2 binding to methylated oligonucleotide; inhibition, % at 4.4 µM; AID 686964, 2013; Methyl-CpG-binding domain protein 2 (Homo sapiens), Q9UBB5; in the data active means inhibition above about 13%
LEDGF integ inh = blockers of LEDGF/p75-dependent integrase strand transfer – biochemical, TR-FRET, high throughput, primary screen; HIV-1 integrase (with human LEDGF/p75); TR-FRET IN-LEDGF/p75 DNA integration, Eu/Cy5; inhibition, % at 3.7 µM; 370,000 compounds, 0.64% hits; AID 743269, 2014;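 active means inhibition above the screen-wide mean plus 3 SD, cut at about 13% in these data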;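 further: signal is the Cy5 over europium emission ratio at 671 and 618 nm; 0% = plate median of compound wells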
UHRF1 binding = UHRF1 methylated DNA binding inhibitors, primary screen, counter-screen for MBD2 inhibitor project, biochemical, TR-FRET, human UHRF1, single concentration; AID 687016, 2013; E3 ubiquitin-protein ligase UHRF1 (Homo sapiens), Q96T88; UHRF1 binding to methylated oligo; inhibition, % at 4.4 µM; 370,000 compounds, 0.75% hits; in the data active means inhibition above about 21%;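 further: UHRF1 SRA domain binding a hemimethylated CpG hairpin DNA probe; 0% = median of test compound wells and 100% = reference inhibitor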
Rin1 Abl inh = inhibitors of Rin1-Abl protein binding, primary screen, biochemical, TR-FRET. 360,000 compounds, 0.4% hits. inhibition, % at 7.35 µM. AID 588664, 2011; in the data active means inhibition above about 5%, passing the limit was not always enough
IN multimer up = HIV-1 IN multimer formation enhancers, counter-screen for LEDGF/p75 integration inhibitor project, biochemical, TR-FRET; shares compounds with LEDGF integ inh; TR-FRET HIV-1 integrase multimerization; activation, % at 7.7 µM; 2,000 compounds, 17% hits; in the data active means activation above about 8.9%
TRFRET interf = TR-FRET optical interference artefacts, confirmation, artefact control for LEDGF/p75-dependent integration inhibitor project, biochemical, HIV-1 IN multimerization; shares compounds with LEDGF integ inh; TR-FRET optical interference counterscreen; inhibition, % at 7.7 µM; 2,000 tested, under 10 active;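 active means inhibition above the mean over all tested compounds plus 3 SD, which no compound reached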;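 further: 0% = integrase with antibodies and DMSO and 100% = antibodies without integrase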
IN-LEDGF confirm = inhibitors of HIV-1 IN-LEDGF/p75 DNA integration, confirmation, biochemical, TR-FRET. shares compounds with LEDGF integ inh. TR-FRET LEDGF/p75-dependent HIV-1 integration. 2,000 compounds, 36% hits. inhibition, % at 3.7 µM; in the data active means inhibition above about 14%
* = called active by the depositor; nt = no result given.

SMILES	TDP2 absorb	MBD2 inh	LEDGF integ inh	UHRF1 binding	Rin1 Abl inh	IN multimer up	TRFRET interf	IN-LEDGF confirm
CCOC(=O)C1=C(C(=O)OCC)C2N(Cc3ccc(C#N)cc3)c3ccccc3[C@@]23C[C@@H](C(=O)OC)N(S(=O)(=O)c2ccccc2)C3=N1 (some centres not stated)	1	4	-4	-2	nt	nt	nt	nt
O=C(OC12CCCN(C1)/C(=C/c1cccc(Cl)c1)C2)C1CCCC1 (configuration not stated)	4	-1	-4	1	nt	nt	nt	nt
O=C(CN1CCN(S(=O)(=O)c2ccc(Cl)cc2)CC1)NC1CC1	-9	0	34*	0	-2	0	2	-3
CCC1COC(c2cccn2Cc2ccc(Cl)cc2)=N1 (configuration not stated)	15	4	14*	1	-1	0	0	-1
CCC[C@@H](/C=C/C(=O)OC(C)(C)C)Sc1ccc(C(C)(C)C)cc1	3	-3	0	3	nt	nt	nt	nt
COc1ccc(CNc2ccc(N3CCN(C(C)=O)CC3)cc2)cc1OC	-8	-4	15*	-1	-1	4	-19	0
CCN(CC)CCSc1nc(O)c(C(C)C)c(=O)[nH]1	2	-2	1	1	0	nt	nt	nt
COc1ccc(OC)c(/C=N/NC(=O)CCc2ccc(O)c(O)c2)c1	-14	1	58*	-1	-4	2	-8	2
Cc1ccccc1N=Cc1cc2c(cc1O)OC(N)=C(C#N)C2c1ccccc1 (configuration not stated)	7	2	19*	-3	-1	2	-10	35*
COC(=O)c1ccc(CN2C(=O)NC(CC(C)C)C2=O)cc1 (configuration not stated)	10	1	61*	25*	1	-1	5	-4
CC(=O)N1CCN(c2ccc(NCc3cccs3)cc2)CC1	16	1	22*	0	-4	3	-17	-3
N#Cc1ccc(NC(=O)OC2CCC23CCC(c2ccccc2)CC3)cc1 (configuration not stated)	2	-2	-2	1	nt	nt	nt	nt
Clc1cccc(C2CCN(Cc3nc(CC4CC4)no3)C2)c1 (configuration not stated)	-2	0	35*	0	1	0	2	0
COc1ccc([C@H](C#Cc2ccccc2)CC(=O)O)cc1OC1CCCC1	8	-2	-2	2	nt	nt	nt	nt
c1ccc(-n2nnc3ccccc32)cc1	-3	2	2	-1	2	nt	nt	nt
CCC(=O)N1CCCC(C(=O)Nc2ccc3cn[nH]c3c2)CC1 (configuration not stated)	4	4	1	-1	2	nt	nt	nt
COC(=O)[C@H]1C[C@@]2(Oc3ccc(Br)cc3)c3ccccc3N(C(=O)OC(C)(C)C)[C@H]2N1C(=O)OC(C)(C)C	-5	-3	3	-3	nt	nt	nt	nt
O=c1c2cc(Cl)ccc2oc2nc3n(c(=O)c12)CCCS3	-2	3	22*	-9	-3	-1	8	27*
CC(C)C(=O)Nc1ccc2c(c1)nc(CCN1CCN(C)CC1)n2C	-7	0	13*	5	-2	0	2	-3
CCOC(=O)[C@@]12CCCC3=C1N(CCC3)C(=O)[C@H]2CC(=O)NCC12CC3CC(CC(C3)C1)C2	5	-8	0	0	nt	nt	nt	nt
Cc1ccc(-c2nc(NCc3ccc(F)cc3)n(S(C)(=O)=O)n2)cc1	8	-4	14*	0	1	-1	4	-5
c1cc(-c2nnc3n2N=C(c2ccc4c(c2)OCO4)CS3)ccn1	-5	10	-4	6	nt	nt	nt	nt
C[C@H]1[C@@H](OC(=O)NCc2ccccc2Cl)CC[C@@]23CCCN2C(=O)CCC[C@@H]13	7	1	-1	2	nt	nt	nt	nt
NS(=O)(=O)c1cccc(NC(=O)c2cccc(-c3ccc(O)cc3)c2)c1	2	-3	18*	-2	-3	0	-2	-8
CCn1c(SCC(=O)OCc2ccccc2)nnc1-c1ccco1	-1	1	19*	3	9	0	-2	-10
SMILES	TDP2 absorb	MBD2 inh	LEDGF integ inh	UHRF1 binding	Rin1 Abl inh	IN multimer up	TRFRET interf	IN-LEDGF confirm
Cc1ccccc1CC(=O)Nc1ccc(S(=O)(=O)N2CCOCC2)cc1	-4	-4	0	-1	3	nt	nt	nt
Cc1cc(NC(=O)CSc2nc(C3CC3)nc3sc(C)c(C)c23)no1	4	-2	17*	1	1	16*	-55	-8
N#Cc1ccc(-c2csc(NC(=O)c3ccc(N4C(=O)CCC4=O)cc3)n2)cc1	13	-4	1	-3	-5	nt	nt	nt
COC(=O)c1ccccc1NC(=O)Cn1cnc2c1c(=O)n(C)c(=O)n2C	-15	-3	3	-1	0	nt	nt	nt
C=CCn1c(N)c(C(=O)Nc2ccccc2)c2nc3ccccc3nc21	-4	-5	21*	-9	-1	2	-7	0
COc1cc2c(c(OC)c1)C(c1cccc(OC)c1OC)CC(=O)N2 (configuration not stated)	-8	-1	17*	0	5	-2	12	-2
CSC1=NC2C(N1)N(C)C(=O)N2C (configuration not stated)	8	1	35*	-1	-2	0	2	-2
CN(C)c1cccc(-c2ccnc(N3CCC(C(N)=O)CC3)n2)c1	3	-4	1	-2	nt	nt	nt	nt
CCCCNC(=O)c1ccc2nc(-c3ccco3)c(-c3ccco3)nc2c1	-3	0	50*	28*	2	6	-28	33*
Cc1cccnc1NC(=O)C1CCN(S(=O)(=O)c2c(C)noc2/C=C/c2ccco2)CC1	-8	1	24*	-2	0	0	-2	-11
Oc1ccc(Cl)cc1N=Nc1ccccc1	2	2	-3	5	4	nt	nt	nt
